# Experimental data published in ChEMBL document CHEMBL1124260, “Synthesis and antitumor activity of quaternary ellipticine glycosides, a series of novel and highly active antitumor agents” (1988).
# Legend:
# Mus musculus [1] = assay: Inhibition of sc implanted syngeneic colon 38 carcinoma by ip administration at 30 mg/kg on 1, 3, 5, 7, 9 days measured as inhibition ratio; type: functional; conditions: route intraperitoneal
# Summary of the method: (§1)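 Tumor homogenate (70 mg) implanted into the axillary region of female BDF1 mice. Drug dissolved in 0.9% NaCl and diluted with saline just before use, then given ip on days 1, 3, 5, 7 and 9. Tumor length and width were measured by caliper on day 20 after inoculation and converted to estimated weight. Result reported as treated vs control tumor weight, T/C %.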
# Mus musculus [2] = assay: Effect on ip implanted syngeneic B16 melanoma by ip administration for 9 days at 5 mg/kg was measured as increase in mean life span; conditions: 216 h
# Mus musculus [3] = assay: Antitumor activity against ip implanted P388 leukemia in mouse after iv administration of 32 mg/kg for 5 days expressed as increase in mean life span; conditions: 120 h
# Mus musculus [4] = assay: Antitumor activity against ip implanted P388 leukemia in mouse after ip administration of 40 mg/kg for 5 days expressed as increase in mean life span; type: functional; conditions: 120 h, route intraperitoneal
# Summary of the method: (§2)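 Saline-dissolved drug was given ip daily for 5 consecutive days, beginning 24 h post-transplant. ILS % was calculated from treated vs control mean survival time over an 80-day observation period.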
# Mus musculus [5] = assay: Antitumor activity against ip implanted P388 leukemia in mouse after ip administration of 20 mg/kg for 5 days expressed as increase in mean life span; type: functional; conditions: 120 h, route intraperitoneal; summary of the method: as §2
# Mus musculus [6] = assay: Number of survivors out of 6 ip implanted P388 leukemia in mouse after ip administration of 20 mg/kg after 80 days; type: functional; conditions: route intraperitoneal
# Summary of the method: (§3)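 P388 leukemia, 10^6 ascitic cells implanted ip in female BDF1 mice. Drug in saline given ip for 5 consecutive days from 24 h after transplant. Groups of six per dose level. Survivors/total recorded at the 80-day end of observation; ILS % from treated/control mean survival time.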
# Mus musculus [7] = assay: Antitumor activity against ip implanted P388 leukemia in mouse after ip administration of 1.25 mg/kg for 5 days expressed as increase in mean life span; type: functional; conditions: 120 h, route intraperitoneal; summary of the method: as §2
# Mus musculus [8] = assay: Inhibition of sc implanted syngeneic colon 38 carcinoma by ip administration at 20 mg/kg on 1, 3, 5, 7, 9 days measured as inhibition ratio; type: functional; conditions: route subcutaneous; summary of the method: as §1
# Mus musculus [9] = assay: Antitumor activity against ip implanted L1210 leukemia in mouse after ip administration of 10 mg/kg for 5 days expressed as increase in mean life span; type: functional; conditions: route intraperitoneal, 10 mg/kg
# Summary of the method: (§4)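 Drug was dissolved in 0.9% NaCl, diluted just before use and given ip once daily for 5 consecutive days, starting 24 h after transplant. ILS % = mean survival time of treated vs control mice, observed for 80 days.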
# Mus musculus [10] = assay: Antitumor activity against ip implanted P388 leukemia in mouse after ip administration of 10 mg/kg for 5 days expressed as increase in mean life span; type: functional; conditions: 120 h, route intraperitoneal; summary of the method: as §2
# Mus musculus [11] = assay: Number of survivors out of 6 ip implanted L1210 leukemia mouse, tested after 80 days at 30 mg/kg; type: functional; conditions: route intraperitoneal
# Summary of the method: (§5)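 Female BDF1 mice implanted ip with ascitic fluid holding 10^5 L1210 cells. Saline-dissolved drug given ip daily on days 1-5, starting 24 h after implant. Six mice per dose group, followed 80 days. Survivors/total counted at day 80; ILS % from mean survival time vs controls.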
# Mus musculus [12] = assay: Antitumor activity against ip implanted L1210 leukemia in mouse after ip administration of 30 mg/kg for 5 days expressed as increase in mean life span; type: functional; conditions: Mus musculus, L1210, ip, 120 h, route intraperitoneal; summary of the method: as §4
# Mus musculus [13] = assay: Antitumor activity against ip implanted L1210 leukemia in mouse after iv administration of 8 mg/kg for 5 days expressed as increase in mean life span; conditions: 120 h
# Mus musculus [14] = assay: Number of survivors out of 6 ip implanted L1210 leukemia in mouse after ip administration of 40 mg/kg after 80 days; type: functional; conditions: route intraperitoneal; summary of the method: as §5
# Mus musculus [15] = assay: Number of survivors out of 6 ip implanted P388 leukemia in mouse after ip administration of 40 mg/kg after 80 days; type: functional; conditions: route intraperitoneal; summary of the method: as §3
# Mus musculus [16] = assay: Antitumor activity against ip implanted L1210 leukemia in mouse after ip administration of 20 mg/kg for 5 days expressed as increase in mean life span; type: functional; conditions: 120 h, route intraperitoneal; summary of the method: as §4
# Mus musculus [17] = assay: Antitumor activity against ip implanted L1210 leukemia in mouse after iv administration of 32 mg/kg for 5 days expressed as increase in mean life span; conditions: 120 h
# Mus musculus [18] = assay: Number of survivors out of 6 ip implanted P388 leukemia in mouse after ip administration of 10 mg/kg after 80 days; type: functional; conditions: route intraperitoneal; summary of the method: as §3
# Mus musculus [19] = assay: Effect on ip implanted syngeneic B16 melanoma by ip administration for 9 days at 10 mg/kg was measured as increase in mean life span; conditions: 216 h
# Mus musculus [20] = assay: Antitumor activity against ip implanted L1210 leukemia in mouse after ip administration of 40 mg/kg for 5 days expressed as increase in mean life span; type: functional; conditions: 120 h, route intraperitoneal; summary of the method: as §4
# Mus musculus [21] = assay: Inhibition of sc implanted syngeneic colon 38 carcinoma by ip administration at 40 mg/kg on 1, 3, 5, 7, 9 days measured as inhibition ratio; type: functional; conditions: route subcutaneous; summary of the method: as §1
# Mus musculus [22] = assay: Antitumor activity against ip implanted L1210 leukemia in mouse after ip administration of 1.25 mg/kg for 5 days expressed as increase in mean life span; type: functional; conditions: 120 h, route intraperitoneal; summary of the method: as §4
# Mus musculus [23] = assay: Antitumor activity against ip implanted P388 leukemia in mouse after ip administration of 5 mg/kg for 5 days expressed as increase in mean life span; type: functional; conditions: 120 h, route intraperitoneal; summary of the method: as §2
# Mus musculus [24] = assay: Antitumor activity against ip implanted L1210 leukemia in mouse after ip administration of 5 mg/kg for 5 days expressed as increase in mean life span; type: functional; conditions: Mus musculus, L1210, ip, 120 h, route intraperitoneal; summary of the method: as §4
# Mus musculus [25] = assay: Number of survivors out of 6 ip implanted L1210 leukemia in mouse after ip administration of 20 mg/kg after 80 days; type: functional; conditions: route intraperitoneal; summary of the method: as §5
# Mus musculus [26] = assay: Effect on ip implanted syngeneic B16 melanoma by ip administration of 20 mg/kg for 9 days measured as increase in mean life span; conditions: 216 h
# Mus musculus [27] = assay: Antitumor activity against ip implanted L1210 leukemia in mouse after iv administration of 16 mg/kg for 5 days expressed as increase in mean life span; conditions: 120 h
# Mus musculus [28] = assay: Number of survivors out of 6 ip implanted L1210 leukemia in mouse after ip administration of 10 mg/kg after 80 days; type: functional; conditions: route intraperitoneal; summary of the method: as §5
# Mus musculus [29] = assay: Effect on ip implanted syngeneic B16 melanoma by ip administration for 9 days at 2.5 mg/kg was measured as increase in mean life span; conditions: 216 h
# Mus musculus [30] = assay: Antitumor activity against ip implanted syngeneic P388 leukemia in mouse after ip administration of 5 mg/kg for 5 days expressed as increase in mean life span; type: functional; conditions: 120 h, route intraperitoneal; summary of the method: as §2
# Mus musculus [31] = assay: Inhibition of sc implanted syngeneic colon 38 carcinoma by ip administration at 5 mg/kg on 1, 3, 5, 7, 9 days measured as inhibition ratio; type: functional; conditions: route subcutaneous; summary of the method: as §1
structure (smiles),measurement,setting,value
Cc1c2cc[n+]([C@@H]3O[C@H](CO)[C@H](O)[C@@H]3O)cc2c(C)c2c1[nH]c1ccc(O)cc12.[Cl-] (stereo in doubt; 43a),T/C,Mus musculus [1],19%
same,ILS at 5 mg/kg,Mus musculus [2],39%
same,ILS at 32 mg/kg,Mus musculus [3],176%
same,ILS at 40 mg/kg,Mus musculus [4],> 220%
same,ILS at 20 mg/kg,Mus musculus [5],> 510%
same,Cures,Mus musculus [6],4
same,ILS at 1.25 mg/kg,Mus musculus [7],68%
same,T/C,Mus musculus [8],61%
same,ILS,Mus musculus [9],>377%
same,ILS at 10 mg/kg,Mus musculus [10],> 332%
same,Cures,Mus musculus [11],6
same,ILS at 30 mg/kg,Mus musculus [12],> 967%
same,ILS at 8 mg/kg,Mus musculus [13],49%
same,Cures,Mus musculus [14],1
same,Cures,Mus musculus [15],2
same,ILS at 20 mg/kg,Mus musculus [16],> 503%
same,ILS at 32 mg/kg,Mus musculus [17],134%
same,Cures,Mus musculus [18],2
same,ILS at 10 mg/kg,Mus musculus [19],44%
same,ILS at 40 mg/kg,Mus musculus [20],> 281%
same,T/C,Mus musculus [21],8%
same,ILS at 1.25 mg/kg,Mus musculus [22],46%
same,ILS at 5 mg/kg,Mus musculus [23],158%
same,ILS at 5 mg/kg,Mus musculus [24],102%
same,Cures,Mus musculus [25],3
same,ILS at 20 mg/kg,Mus musculus [26],77%
same,ILS at 16 mg/kg,Mus musculus [27],81%
same,Cures,Mus musculus [28],2
CC(=O)[O-].Cc1c2cc[n+](C)cc2c(C)c2c1[nH]c1ccc(O)cc12 [ELLIPTINIUM ACETATE],ILS at 2.5 mg/kg,Mus musculus [29],35%
same,ILS at 5 mg/kg,Mus musculus [24],48%
same,ILS at 5 mg/kg,Mus musculus [30],90%
same,T/C,Mus musculus [31],38%
